Most compounds without a hit are left out; they make up all but 4.6% or so of the library.
TAAR1 ag – agonists of human TAAR1; CHO RD-HGA16 TAAR1, Fluo-8 calcium fluorescence; vehicle wells 0%, saturating PEA agonist 100%; activation, % at 3 µM; hit rate 0.99% among 360,000; AID 624467;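 active = activation above the mean activation of all test compounds in the run plus 3 SD, cut at about 38% in these data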
Target sequence (Q96RJ0 whole entry, looked up): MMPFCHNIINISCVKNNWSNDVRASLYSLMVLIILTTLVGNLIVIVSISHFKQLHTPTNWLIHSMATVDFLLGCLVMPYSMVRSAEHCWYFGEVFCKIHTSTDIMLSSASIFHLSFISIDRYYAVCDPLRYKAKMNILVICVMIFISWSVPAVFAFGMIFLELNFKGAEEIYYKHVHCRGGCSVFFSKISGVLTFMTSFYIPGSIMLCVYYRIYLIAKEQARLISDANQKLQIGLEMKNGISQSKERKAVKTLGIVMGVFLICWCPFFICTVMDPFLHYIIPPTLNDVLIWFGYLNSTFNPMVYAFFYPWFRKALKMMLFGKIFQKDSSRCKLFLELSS
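System: CHO-derived RD-HGA16 cells with stable Gα16 and human TAAR1. Times: 17-24 h plating, Fluo-8 75 min 37 °C, 30 min RT. Measured by: calcium-sensitive Fluo-8 signal, excitation 470-495, emission 515-575 nm. Read-out basis: % activation relative to PEA EC100 response. Control set: DMSO and PEA EC100. Repeats: no replicates (n 1).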
CHO parental Ca – counter-screen for OX1R antagonists: effect in parental CHO cells; parental CHO-K1, ATP-induced calcium, Fluo-8 fluorescence; inhibition, % at 5.6 µM; hit rate 0.63% among 330,000; AID 463079;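 active = inhibition above that plate's mean sample inhibition plus 3 SD, cut at about 26% in these data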;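 note: 0% = ATP-challenged DMSO wells and 100% = DMSO wells without ATP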
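test system = CHO parental line | reagent = ATP stimulus | measured by = intracellular calcium via Fluo-8 no-wash fluorescent dye | control set = ATP and no-ATP DMSO wells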
TAAR1 antag – antagonists of human TAAR1; CHO RD-HGA16 TAAR1, Fluo-8 calcium fluorescence, antagonist; inhibition, % at 3 µM; hit rate 1.5% among 360,000;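 active = inhibition above a per-plate cutoff, the mean inhibition of test compounds on that plate plus 3 SD, cut at about 49% in these data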;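 note: 0% = DMSO plus EC80 beta-PEA response and 100% = DMSO alone without agonist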
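Material: RD-HGA16 CHO cells with stable hTAAR1 and Gα16; Dosing: single nominal final test compound concentration of 3 µM; Schedule: seeding 17-24 h prior, 75-min 37 °C, 30-min RT dye loading; Detection: kinetic Fluo-8 calcium fluorescence measurement; Measure: % inhibition from peak post-agonist over basal fluorescence ratio; Benchmarks: vehicle and agonist controls.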
OX1R antag-1 – antagonists of human orexin 1 receptor; O43613; CHO/OX1R cells, Fluo-8 calcium fluorescence, orexin A; inhibition, % at 5 µM; hit rate 0.43% among 330,000; AID 434989;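 active = inhibition above its plate's threshold, mean inhibition of all tested compounds on the plate plus 3 SD, cut at about 37% in these data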;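 note: 0% = orexin A challenge wells and 100% = SB-334867-A antagonist wells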
GPR7 antagonist – human neuropeptides B/W receptor 1 antagonism; P48145; GPR7-expressing cells, fluorescence antagonist assay; inhibition, % at 4.4 µM; hit rate 1.1% among 290,000; in the data active = inhibition above about 16%, passing the limit was not always enough;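 note: cells stimulated with the agonist NPW; 0% = agonist with vehicle and 100% = vehicle without agonist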
OX1R antag-2 – OX1R (human) antagonism; O43613; OX1R-expressing cells, FRET antagonist read-out; inhibition, % at 6.6 µM; hit rate 1.8% among 330,000; AID 485270; in the data active = inhibition mostly above about 38%, no sharp cut-off; inactive = mostly below about 40%;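 note: 0% = agonist challenge alone and 100% = reference antagonist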
OX1R Ca confirm – OX1R (human) antagonism, confirmed. inhibition, % at 5 µM. shares compounds with OX1R antag-1. hit rate 38% among 1,100. CHO/OX1R cells, orexin A calcium Fluo-8 fluorescence; in the data active = inhibition above about 29%;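 note: 0% = agonist challenge alone and 100% = reference antagonist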
CHO Ca triplic – signal in parental CHO cells, OX1R antagonist counter-screen; hit rate 9.3% among 1,100; inhibition, % at 5.6 µM; parental CHO-K1, ATP-induced calcium, Fluo-8 fluorescence; shares compounds with OX1R antag-1;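 active = inhibition above a per-plate limit, the mean inhibition of that plate's test compounds plus 3 SD, cut at about 25% in these data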;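 note: 0% = ATP challenge with DMSO and 100% = DMSO without ATP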
OX1R HTRF conf – OX1R (human) antagonism, HTRF confirmed. shares compounds with OX1R antag-2. OX1R-expressing cells, HTRF antagonist assay. inhibition, % at 6.6 µM. hit rate 49% among 1,800. AID 492964; in the data active = inhibition above about 55%;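 note: CHO cells expressing OX1R stimulated with orexin A at about EC80; 0% = agonist challenge alone and 100% = reference antagonist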
CHO-K1 HTRF cnt – counter-screen: parental CHO-K1 HTRF response; parental CHO-K1 cells, HTRF counterscreen; hit rate 48% among 1,800; AID 493232; inhibition, % at 6.6 µM; shares compounds with OX1R antag-2; in the data active = inhibition above about 17%;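 note: 0% = agonist challenge with vehicle and 100% = vehicle alone without agonist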
The depositor's hits bear a star; x = not tested or not shown.

SMILES	TAAR1 ag	CHO parental Ca	TAAR1 antag	OX1R antag-1	GPR7 antagonist	OX1R antag-2	OX1R Ca confirm	CHO Ca triplic	others
COC(=O)[C@H](CC(C)C)NC(=O)NC1CCCc2ccccc21 (some centres undefined)	6.1	24.9	-5.6	44.1	1.2	25.8	22.7	22.7
c1ccc(-c2csc(Nc3cccnc3)n2)nc1	8.0	0.1	18.9	9.4	-4.7	-0.7	x	x
O=C(Nc1cccc(-c2nc3ccccc3[nH]2)c1)c1ccco1	11.0	-15.4	28.8	24.0	13.9	72.7*	9.5	-4.8	OX1R HTRF conf=49.5;CHO-K1 HTRF cnt=8.5
O=C(CCS(=O)(=O)c1ccccc1)Nc1ccc(-c2nc3ccccc3s2)cc1	5.0	-5.6	9.4	-19.4	-16.5	13.2	x	x
COc1ccccc1OCC(=O)Nc1ccc(S(=O)(=O)N2CCCCCC2)cc1	5.8	-8.7	28.1	1.1	-10.1	-2.4	x	x
COc1ccc(S(=O)(=O)N2CCC[C@H]2C(=O)NC2=NCCS2)cc1	10.6	-6.6	1.8	-4.9	-2.6	34.0	x	x
Cc1ccc(C(=O)NC(=S)NNC(=O)COc2ccccc2C)cc1	5.9	-1.1	-13.1	-17.2	1.5	12.8	x	x
Cc1cccc(C)c1NC(=O)C1(C)CN(S(C)(=O)=O)CC(=O)N1CCc1ccccc1F (centres undefined)	12.5	x	3.5	x	x	x	x	x
CC(=O)NC(NC(=S)Nc1ccc(N=Nc2ccccc2)cc1)C(Cl)(Cl)Cl (centres undefined)	18.6	22.8	13.0	37.3	-8.4	5.3	41.3*	15.2
OCCNc1ncnc2c1cnn2Cc1ccccc1	1.6	x	6.7	x	-8.6	x	x	x
O=Cc1c[nH]c2ccc(S(=O)(=O)N3CCCCC3)cc12	1.9	x	-8.6	x	x	x	x	x
O=C(NC(NNc1ccc([N+](=O)[O-])cc1)(C(F)(F)F)C(F)(F)F)c1ccccc1Cl	7.2	1.8	37.4	-0.2	-8.1	25.3	x	x
CC1=CC(C)(C)N(S(=O)(=O)c2ccc(C)cc2)c2ccc(C)cc21	5.8	-0.3	14.0	40.4	14.1	23.3	-4.3	55.6*
Cc1ccccc1C(=O)N[C@@H](CC(C)C)C(=O)N1CCC[C@H]1C(=O)NCc1ccccc1	-0.2	x	-11.6	x	x	x	x	x
CCc1ccc(NS(=O)(=O)c2ccc3[nH]cc(C(=O)N4CCc5ccccc54)c(=O)c3c2)cc1	2.4	-14.8	-3.2	31.0	1.9	68.4	31.8*	-10.8
Cc1ccc(NC(=O)c2oc3ccc(Br)cc3c2C)cc1S(=O)(=O)N1CCOCC1	3.1	x	8.7	x	x	x	x	x
CCCN1C(=O)/C(=C\C=C2/Sc3ccccc3N2CCO)SC1=S	9.5	-22.4	3.4	9.7	-2.9	30.7	x	x
C#CCNC(=O)c1cc2cccnc2nc1N	0.4	x	0.7	x	x	x	x	x
C[C@H](CO)N1C[C@H](C)[C@@H](CN(C)C(=O)C2CCCCC2)OCc2cn(nn2)CCCC1=O	1.4	x	-13.7	x	x	x	x	x
CCc1cccc2cc3c(N)c(C(=O)Nc4ccc(S(=O)(=O)N5CCCC5)cc4)sc3nc12	16.7	33.2	64.5*	46.1	-1.3	12.6	17.3	19.8
COc1cc([N+](=O)[O-])ccc1NC(=O)Nc1ccc2c(c1)OCCO2	10.2	8.3	10.1	-17.1	-1.4	13.1	x	x
COc1cccc(C(=O)N[C@H](C(=O)N2CCC[C@H]2C(=O)NCc2ccccc2)C(C)C)c1	0.0	x	-13.4	x	x	x	x	x
CC(C)NC(=O)C1CCN(C2CCN(CC3CC=CCC3)CC2)CC1 (centres undefined)	-1.2	-4.0	-9.9	75.8*	1.4	7.5	3.2	-1.0

Bioassay records (PubChem)
